According to ChEMBL document CHEMBL1158182, “Antifungal activity of chalcones: a mechanistic study using various yeast strains” (Eur J Med Chem, 2008):

How the values were obtained:
Type in all cases: functional
[1] = tested on: Saccharomyces cerevisiae; experiment: Antifungal activity against haploid Saccharomyces cerevisiae 1S by agar dilution method
Method in brief: (§1)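 S. cerevisiae and K. lactis strains were tested by agar dilution on rich YPD agar at 30 °C. Compound stocks in 96% EtOH were added to the medium to give […]. Cells were suspended in water, serially diluted to 10^9–10^3 cells/ml, and plated with a metal replicator. MIC was read from growth.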

[2] = tested on: Saccharomyces cerevisiae; experiment: Antifungal activity against haploid Saccharomyces cerevisiae 1169 by agar dilution method; method in brief: as §1
[3] = tested on: Saccharomyces cerevisiae; experiment: Antifungal activity against haploid Saccharomyces cerevisiae 2180 by agar dilution method; method in brief: as §1
[4] = tested on: Saccharomyces cerevisiae; experiment: Antifungal activity against diploid Saccharomyces cerevisiae 1a by agar dilution method; method in brief: as §1
[5] = tested on: Saccharomyces cerevisiae; experiment: Antifungal activity against diploid Saccharomyces cerevisiae 29a by agar dilution method; method in brief: as §1
[6] = tested on: Saccharomyces cerevisiae; experiment: Antifungal activity against haploid Saccharomyces cerevisiae Sigma 1278b by agar dilution method; method in brief: as §1
[7] = tested on: Saccharomyces cerevisiae; experiment: Antifungal activity against haploid Saccharomyces cerevisiae FY4 by agar dilution method; method in brief: as §1
[8] = tested on: Saccharomyces cerevisiae; experiment: Antifungal activity against haploid Saccharomyces cerevisiae 10560-6B by agar dilution method; method in brief: as §1
[9] = tested on: Saccharomyces cerevisiae; experiment: Antifungal activity against haploid Saccharomyces cerevisiae YSH1170 by agar dilution method; method in brief: as §1
[10] = tested on: Saccharomyces cerevisiae; experiment: Antifungal activity against haploid Saccharomyces cerevisiae YSH1171 by agar dilution method; method in brief: as §1
[11] = tested on: Ogataea angusta; experiment: Antifungal activity against Hansenula polymorpha WT1 with ade1 ura3 genotype by agar dilution method
Method in brief: (§2)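 H. polymorpha strains were tested by agar dilution on rich YPD agar at 37 °C. Compound stocks in 96% EtOH were mixed into the medium to give […]. Cells were suspended in water, serially diluted to 10^9, 10^7, 10^5 and 10^3 cells/ml, and applied to the agar with a metal replicator. MIC was read from growth.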

[12] = tested on: Ogataea angusta; experiment: Antifungal activity against Hansenula polymorpha WT2 with ade1 met6 genotype by agar dilution method; method in brief: as §2
[13] = tested on: Ogataea angusta; experiment: Antifungal activity against Hansenula polymorpha CD1 with ade1 leu2 cds1 genotype by agar dilution method; method in brief: as §2
[14] = tested on: Ogataea angusta; experiment: Antifungal activity against Hansenula polymorpha CD2 with ade1 leu2 cds2 genotype by agar dilution method; method in brief: as §2
[15] = tested on: Ogataea angusta; experiment: Antifungal activity against Hansenula polymorpha CD3 with ade1 leu2 cds3 genotype by agar dilution method; method in brief: as §2
[16] = tested on: Ogataea angusta; experiment: Antifungal activity against Hansenula polymorpha 2a with arg1 leu2 ura3 cys1 genotype by agar dilution method; method in brief: as §2
[17] = tested on: Ogataea angusta; experiment: Antifungal activity against Hansenula polymorpha 2b with arg1 ade1 leu2 genotype by agar dilution method; method in brief: as §2
[18] = tested on: Ogataea angusta; experiment: Antifungal activity against Hansenula polymorpha D22 with arg1/arg1 ade1/ADE1 leu2/leu2 URA3/ura3 CYS1/cys1 genotype by agar dilution method; method in brief: as §2
[19] = tested on: Ogataea angusta; experiment: Antifungal activity against Hansenula polymorpha M2 with met2 genotype by agar dilution method; method in brief: as §2
[20] = tested on: Ogataea angusta; experiment: Antifungal activity against Hansenula polymorpha MC1 with met2 cys1 genotype by agar dilution method; method in brief: as §2
[21] = tested on: Ogataea angusta; experiment: Antifungal activity against Hansenula polymorpha AS1 with arg1 gsh2delta genotype by agar dilution method; method in brief: as §2
[22] = tested on: Ogataea angusta; experiment: Antifungal activity against Hansenula polymorpha M4 with met4 genotype by agar dilution method; method in brief: as §2
[23] = tested on: Ogataea angusta; experiment: Antifungal activity against Hansenula polymorpha AU05 with ade3 ura3 genotype by agar dilution method; method in brief: as §2
[24] = tested on: Ogataea angusta; experiment: Antifungal activity against Hansenula polymorpha R3 with rgh3 genotype by agar dilution method; method in brief: as §2
[25] = tested on: Ogataea angusta; experiment: Antifungal activity against Hansenula polymorpha CRD2 with leu2 CDR2 genotype by agar dilution method; method in brief: as §2
[26] = tested on: Kluyveromyces lactis; experiment: Antifungal activity against Kluyveromyces lactis 2-18B with MATalpha metA1 ura3 leu2 genotype by agar dilution method; method in brief: as §1
[27] = tested on: Kluyveromyces lactis; experiment: Antifungal activity against Kluyveromyces lactis 1-6A with MATalpha uraA lys arg genotype by agar dilution method; method in brief: as §1
[28] = tested on: Kluyveromyces lactis; experiment: Antifungal activity against Kluyveromyces lactis 2-19B with MATalpha ura lys arg genotype by agar dilution method; method in brief: as §1

Measured: MIC

N#Cc1ccc(/C=C/C(=O)c2ccc(Cl)cc2)cc1
> 40 µg/mL: all assays above

Cc1ccc(/C=C/C(=O)c2ccc(Cl)cc2)cc1
> 40 µg/mL: all assays above

O=C(/C=C/C=C/c1ccccc1)c1ccc(Cl)cc1
> 40 µg/mL: all assays above

COc1cccc(/C=C/C(=O)c2ccc(Cl)cc2)c1
> 40 µg/mL: all assays above

COc1cc(/C=C/C(=O)c2ccc(Cl)cc2)cc(OC)c1O
> 40 µg/mL: all assays above

COc1ccc(/C=C/C(=O)c2ccc(Cl)cc2)cc1O
> 40 µg/mL: all assays above

CC(=O)Nc1ccc(/C=C/C(=O)c2ccc(Cl)cc2)cc1
> 40 µg/mL: all assays above

O=C(/C=C/c1ccc(Cl)cc1)c1ccc(Cl)cc1 [4',4-DICHLOROCHALCONE]
> 40 µg/mL: all assays above

O=C(/C=C/c1ccc(O)c(O)c1)c1ccc(Cl)cc1
> 40 µg/mL: all assays above

O=C(/C=C/c1ccccc1)c1ccc(Cl)cc1
> 40 µg/mL: all assays above

O=C(/C=C/c1ccc(O)c(O)c1)c1ccccc1
> 40 µg/mL: all assays above
